# Experimental data taken from ChEMBL document CHEMBL1154626, “Novel, potent, and selective quinoxaline-based 5-HT(3) receptor ligands. 1. Further structure-activity relationships and pharmacological characterization” (J Med Chem, 2009).
# Activity calls are given as the source filed them. No cut-off for these calls is given here.
# Legend:
# Rattus norvegicus [1] = test: Plasma concentration in rat at 0.25 mg/kg, iv; format: ADME, organism-based; design: dose 0.25 mg/kg, route intravenous; conditions: in vivo
# How it was run: (§1)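 Rats dosed iv at 0.25–1 mg/kg and sacrificed 30 min after injection. Mean ± SEM of three animals. Brain/plasma ratio assumes 1 g tissue equals 1 mL water.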
# Brain = test: Drug level in rat brain at 0.5 mg/kg, iv; format: ADME, organism-based; design: dose 0.5 mg/kg, route intravenous; conditions: in vivo, BLD = below limit of detection; how it was run: as §1
# [2] = Ratio of drug level from brain to plasma in rat at 1 mg/kg, iv; format: ADME, organism-based; design: dose 1 mg/kg, route intravenous
# How it was run: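 Rats given a single iv injection (0.25–1 mg/kg) and killed 30 min afterwards. Brain/plasma ratio calculated assuming 1 g tissue equals 1 mL water. Three animals per dose, mean ± SEM.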
# Rattus norvegicus [3] = test: Agonist activity at 5HT3 receptor in iv dosed Sprague-Dawley rat assessed as induction of bradycardia measured after 5 to 30 mins post-treatment by von Bezold-Jarisch reflex test; format: functional
# How it was run: (§2)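 Urethane-anesthetized rats, compound given iv. Agonism was scored as the compound itself evoking the von Bezold-Jarisch reflex (bradycardia). Antagonism was tested by giving the compound iv 5, 15 or 30 min before phenylbiguanide (PBG) and scoring the reduction of PBG-evoked bradycardia. ED50 is the dose giving half of the maximal bradycardia evoked by the same compound.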
# [4] = target: T1, 5-hydroxytryptamine receptor 3A (Cavia porcellus, UniProt O70212); test: Antagonist activity at 5HT3 receptor in spontaneously beating guinea pig right atrium assessed as inhibition of serotonin-induced maximum response by noncompetitive binding assay; format: tissue-based, Cardiac atrium; conditions: read-out: IC50
# T1 sequence (O70212 whole entry): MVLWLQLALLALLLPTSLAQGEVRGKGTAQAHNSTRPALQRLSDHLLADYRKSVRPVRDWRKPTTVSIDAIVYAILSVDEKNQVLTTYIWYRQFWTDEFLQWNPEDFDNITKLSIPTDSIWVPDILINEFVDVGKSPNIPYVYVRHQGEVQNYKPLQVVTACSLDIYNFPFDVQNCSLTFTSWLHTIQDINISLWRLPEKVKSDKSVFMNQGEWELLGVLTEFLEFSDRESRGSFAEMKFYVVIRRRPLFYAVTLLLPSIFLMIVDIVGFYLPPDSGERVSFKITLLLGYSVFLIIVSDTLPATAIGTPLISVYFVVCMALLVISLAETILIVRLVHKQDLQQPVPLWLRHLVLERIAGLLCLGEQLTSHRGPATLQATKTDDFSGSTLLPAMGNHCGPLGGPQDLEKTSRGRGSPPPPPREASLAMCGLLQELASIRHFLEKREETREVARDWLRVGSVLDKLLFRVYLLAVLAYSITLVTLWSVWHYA
# How it was run: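 Spontaneously beating guinea pig right atria, exposed 30 min to test compound at 10 μM, followed by cumulative 5-HT log concentration-response curves versus control. Mean ± SEM of five to seven observations.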
# Rattus norvegicus [5] = test: Antagonist activity at 5HT3 receptor in iv dosed Sprague-Dawley rat assessed as inhibition of 1-phenylbiguanide-induced bradycardia administered 5 mins before 1-phenylbiguanide challenge measured after 5 to 30 mins post-treatment by von Bezold-Jarisch reflex test; format: functional; how it was run: as §2
# [6] = target: T2, 5-hydroxytryptamine receptor 3A (Rattus norvegicus, UniProt P35563); test: Displacement of [3H]LY278584 from 5HT3 receptor in rat cortical homogenate; conditions: read-out: Ki
# T2 sequence (P35563 whole entry): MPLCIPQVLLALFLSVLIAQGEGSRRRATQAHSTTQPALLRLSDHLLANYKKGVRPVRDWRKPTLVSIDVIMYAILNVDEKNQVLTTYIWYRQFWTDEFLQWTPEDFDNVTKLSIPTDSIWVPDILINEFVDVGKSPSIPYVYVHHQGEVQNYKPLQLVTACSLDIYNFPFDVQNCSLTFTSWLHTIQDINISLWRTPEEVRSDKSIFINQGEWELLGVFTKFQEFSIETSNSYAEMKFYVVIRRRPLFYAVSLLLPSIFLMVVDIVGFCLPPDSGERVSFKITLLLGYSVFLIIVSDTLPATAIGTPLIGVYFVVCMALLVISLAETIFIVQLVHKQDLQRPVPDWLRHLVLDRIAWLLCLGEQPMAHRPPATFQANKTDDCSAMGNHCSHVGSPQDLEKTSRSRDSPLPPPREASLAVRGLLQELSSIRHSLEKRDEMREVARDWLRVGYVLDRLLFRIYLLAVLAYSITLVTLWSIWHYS
# How it was run: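 Rat cortical homogenate, competition against [3H]LY278584 binding. Ki is the concentration giving half-maximal inhibition of binding, as the mean ± S.E.M. of three determinations.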
# [7] = target: T3, Adrenergic receptor alpha-1 (Rattus norvegicus, UniProt P15823+P23944+P43140); test: Displacement of [3H]prazosin from adrenergic alpha1 receptor in rat cortex
# T3 sequence (P15823 whole entry): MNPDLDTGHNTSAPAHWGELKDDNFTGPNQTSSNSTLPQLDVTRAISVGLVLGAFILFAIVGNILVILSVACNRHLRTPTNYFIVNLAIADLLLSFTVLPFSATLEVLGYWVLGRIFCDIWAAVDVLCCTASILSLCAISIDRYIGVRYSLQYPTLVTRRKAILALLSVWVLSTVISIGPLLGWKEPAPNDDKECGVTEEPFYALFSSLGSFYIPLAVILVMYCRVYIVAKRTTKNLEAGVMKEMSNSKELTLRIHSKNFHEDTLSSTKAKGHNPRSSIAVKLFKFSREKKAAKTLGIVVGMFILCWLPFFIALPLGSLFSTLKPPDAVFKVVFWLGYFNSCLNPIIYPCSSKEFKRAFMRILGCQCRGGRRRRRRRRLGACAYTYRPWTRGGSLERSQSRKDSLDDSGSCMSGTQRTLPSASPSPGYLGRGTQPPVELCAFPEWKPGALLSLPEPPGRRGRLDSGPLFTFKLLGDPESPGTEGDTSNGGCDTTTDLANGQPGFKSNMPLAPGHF
# T3 sequence (P23944 whole entry): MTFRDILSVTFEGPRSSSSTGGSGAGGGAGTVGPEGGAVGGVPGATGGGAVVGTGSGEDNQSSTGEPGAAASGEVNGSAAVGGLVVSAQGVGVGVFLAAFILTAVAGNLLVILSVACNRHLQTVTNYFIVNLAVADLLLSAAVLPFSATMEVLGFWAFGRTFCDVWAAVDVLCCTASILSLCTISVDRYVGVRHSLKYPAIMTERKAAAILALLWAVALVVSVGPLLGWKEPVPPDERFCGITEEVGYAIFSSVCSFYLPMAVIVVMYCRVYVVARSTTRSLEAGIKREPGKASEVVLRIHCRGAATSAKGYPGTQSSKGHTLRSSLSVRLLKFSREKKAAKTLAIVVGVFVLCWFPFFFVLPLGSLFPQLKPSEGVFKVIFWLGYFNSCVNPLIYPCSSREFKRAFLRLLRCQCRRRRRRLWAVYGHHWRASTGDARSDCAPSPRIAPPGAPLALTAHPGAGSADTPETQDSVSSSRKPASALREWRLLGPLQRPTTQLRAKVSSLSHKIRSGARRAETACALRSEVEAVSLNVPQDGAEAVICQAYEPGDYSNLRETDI
# T3 sequence (P43140 whole entry): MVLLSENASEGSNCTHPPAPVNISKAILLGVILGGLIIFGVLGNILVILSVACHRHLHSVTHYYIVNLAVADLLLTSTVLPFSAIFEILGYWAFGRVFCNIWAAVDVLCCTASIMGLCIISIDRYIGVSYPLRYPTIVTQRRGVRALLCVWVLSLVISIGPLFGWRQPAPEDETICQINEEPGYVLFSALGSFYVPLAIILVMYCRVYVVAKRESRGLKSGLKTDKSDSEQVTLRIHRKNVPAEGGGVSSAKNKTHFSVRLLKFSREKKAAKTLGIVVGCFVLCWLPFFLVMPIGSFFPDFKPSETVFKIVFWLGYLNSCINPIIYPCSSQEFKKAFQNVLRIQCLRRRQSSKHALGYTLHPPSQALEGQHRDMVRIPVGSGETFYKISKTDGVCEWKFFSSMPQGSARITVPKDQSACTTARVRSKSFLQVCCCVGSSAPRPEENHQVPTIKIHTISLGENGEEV
# Rattus norvegicus [8] = test: Antagonist activity at 5HT3 receptor in Sprague-Dawley rat assessed as inhibition of 1-phenylbiguanide-induced bradycardia at 10 ug/kg, iv administered 5 mins before 1-phenylbiguanide challenge measured after 5 to 30 mins post-treatment by von Bezold-Jarisch reflex test; format: functional; design: scale not given: the % may be the effect or the level left; how it was run: as §2
# Rattus norvegicus [9] = test: Agonist activity at 5HT3 receptor in Sprague-Dawley rat assessed as induction of bradycardia at 10 ug/kg, iv measured after 5 to 30 mins post-treatment by von Bezold-Jarisch reflex test; format: functional; how it was run: as §2
# [10] = target: 5-hydroxytryptamine receptor 4 (Cavia porcellus, UniProt O70528); test: Displacement of [3H]GR-113808 from 5HT4 receptor in guinea pig striatum
# 5-hydroxytryptamine receptor 4, sequence (O70528 whole entry): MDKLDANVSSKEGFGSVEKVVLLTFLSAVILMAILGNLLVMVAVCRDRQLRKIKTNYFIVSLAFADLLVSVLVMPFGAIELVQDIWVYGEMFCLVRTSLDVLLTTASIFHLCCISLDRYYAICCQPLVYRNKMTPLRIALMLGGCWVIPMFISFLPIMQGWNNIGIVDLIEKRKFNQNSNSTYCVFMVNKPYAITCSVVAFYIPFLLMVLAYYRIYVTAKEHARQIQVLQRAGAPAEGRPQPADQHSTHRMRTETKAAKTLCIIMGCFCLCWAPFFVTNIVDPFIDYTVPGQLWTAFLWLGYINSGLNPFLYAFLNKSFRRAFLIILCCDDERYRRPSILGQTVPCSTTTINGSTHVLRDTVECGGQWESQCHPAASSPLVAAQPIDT
# Rattus norvegicus [11] = test: Antagonist activity at 5HT3 receptor in Sprague-Dawley rat assessed as inhibition of 1-phenylbiguanide-induced bradycardia at 50 ug/kg, iv administered 5 mins before 1-phenylbiguanide challenge measured after 5 to 30 mins post-treatment by von Bezold-Jarisch reflex test; format: functional; how it was run: as §2
# Rattus norvegicus [12] = test: Antagonist activity at 5HT3 receptor in Sprague-Dawley rat assessed as inhibition of 1-phenylbiguanide-induced bradycardia at 100 ug/kg, iv administered 5 mins before 1-phenylbiguanide challenge measured after 5 to 30 mins post-treatment by von Bezold-Jarisch reflex test; format: functional; how it was run: as §2
# Rattus norvegicus [13] = test: Agonist activity at 5HT3 receptor in Sprague-Dawley rat assessed as induction of bradycardia at 100 ug/kg, iv measured after 5 to 30 mins post-treatment by von Bezold-Jarisch reflex test; format: functional; how it was run: as §2
# D(2) dopamine receptor = D(2) dopamine receptor (Rattus norvegicus, UniProt P61169); test: Displacement of [3H]spiperone from dopamine D2 receptor in rat striatum
# D(2) dopamine receptor, sequence (P61169 whole entry): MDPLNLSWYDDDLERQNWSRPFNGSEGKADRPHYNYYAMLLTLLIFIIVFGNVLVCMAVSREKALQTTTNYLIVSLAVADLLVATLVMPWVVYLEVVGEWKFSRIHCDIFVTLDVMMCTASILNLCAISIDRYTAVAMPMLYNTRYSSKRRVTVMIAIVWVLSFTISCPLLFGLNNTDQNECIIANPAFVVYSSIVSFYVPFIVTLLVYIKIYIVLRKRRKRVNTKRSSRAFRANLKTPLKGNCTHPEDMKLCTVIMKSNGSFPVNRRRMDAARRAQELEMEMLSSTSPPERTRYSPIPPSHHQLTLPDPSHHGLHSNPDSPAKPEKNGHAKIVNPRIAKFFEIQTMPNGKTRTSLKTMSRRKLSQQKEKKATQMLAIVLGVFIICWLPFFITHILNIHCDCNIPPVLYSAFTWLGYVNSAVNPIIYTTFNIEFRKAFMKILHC
# [14] = target: T4, Alpha-2A adrenergic receptor (Rattus norvegicus, UniProt P22909); test: Displacement of [3H]RX821002 from adrenergic alpha2 receptor in rat cortex
# T4 sequence (P22909 whole entry): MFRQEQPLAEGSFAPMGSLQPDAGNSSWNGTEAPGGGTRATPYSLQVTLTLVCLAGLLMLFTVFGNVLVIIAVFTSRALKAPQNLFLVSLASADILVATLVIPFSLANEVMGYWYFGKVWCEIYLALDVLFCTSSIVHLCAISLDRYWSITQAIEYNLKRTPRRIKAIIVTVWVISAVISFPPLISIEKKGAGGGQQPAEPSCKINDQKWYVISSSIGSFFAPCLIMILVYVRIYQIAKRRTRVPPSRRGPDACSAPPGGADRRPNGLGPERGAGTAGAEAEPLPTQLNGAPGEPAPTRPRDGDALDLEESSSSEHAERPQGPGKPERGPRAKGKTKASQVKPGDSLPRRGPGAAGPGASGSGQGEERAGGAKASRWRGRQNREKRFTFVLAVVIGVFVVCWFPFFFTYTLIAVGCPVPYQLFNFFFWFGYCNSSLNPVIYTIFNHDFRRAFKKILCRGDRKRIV
# [15] = target: T5, 5-hydroxytryptamine receptor 1A (Rattus norvegicus, UniProt P19327); test: Displacement of [3H]8-OHDPAT from 5HT1A receptor in rat hippocampus; format: tissue-based
# T5 sequence (P19327 whole entry): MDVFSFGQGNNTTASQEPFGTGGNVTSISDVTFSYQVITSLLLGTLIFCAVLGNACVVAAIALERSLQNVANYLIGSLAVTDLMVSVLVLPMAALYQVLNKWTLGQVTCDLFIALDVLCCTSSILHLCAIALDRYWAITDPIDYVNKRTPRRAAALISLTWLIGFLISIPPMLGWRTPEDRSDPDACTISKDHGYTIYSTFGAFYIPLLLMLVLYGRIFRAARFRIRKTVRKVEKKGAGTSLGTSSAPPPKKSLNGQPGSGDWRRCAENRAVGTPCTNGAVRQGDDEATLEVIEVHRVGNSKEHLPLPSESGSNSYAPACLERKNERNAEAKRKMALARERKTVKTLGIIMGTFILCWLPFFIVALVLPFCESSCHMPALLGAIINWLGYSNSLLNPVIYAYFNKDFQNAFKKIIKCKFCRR
# D(1A) dopamine receptor = D(1A) dopamine receptor (Rattus norvegicus, UniProt P18901); test: Displacement of [3H]SCH-23390 from dopamine D1 receptor in rat striatum
# D(1A) dopamine receptor, sequence (P18901 whole entry): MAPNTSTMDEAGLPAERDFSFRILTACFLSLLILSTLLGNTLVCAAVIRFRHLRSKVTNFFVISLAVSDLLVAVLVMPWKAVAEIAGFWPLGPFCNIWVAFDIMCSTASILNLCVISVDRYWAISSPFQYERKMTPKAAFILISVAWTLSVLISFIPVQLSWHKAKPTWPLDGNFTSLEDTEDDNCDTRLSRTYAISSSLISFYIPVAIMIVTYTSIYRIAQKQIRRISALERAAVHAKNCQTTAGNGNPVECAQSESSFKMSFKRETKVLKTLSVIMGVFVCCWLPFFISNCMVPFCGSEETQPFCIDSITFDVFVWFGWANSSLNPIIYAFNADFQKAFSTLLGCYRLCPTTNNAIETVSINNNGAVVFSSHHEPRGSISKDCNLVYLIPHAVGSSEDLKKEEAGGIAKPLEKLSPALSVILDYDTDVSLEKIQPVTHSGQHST
# [16] = target: 5-hydroxytryptamine receptor 2A (Rattus norvegicus, UniProt P14842); test: Displacement of [3H]ketanserin from 5HT2A receptor in rat cortex
# 5-hydroxytryptamine receptor 2A, sequence (P14842 whole entry): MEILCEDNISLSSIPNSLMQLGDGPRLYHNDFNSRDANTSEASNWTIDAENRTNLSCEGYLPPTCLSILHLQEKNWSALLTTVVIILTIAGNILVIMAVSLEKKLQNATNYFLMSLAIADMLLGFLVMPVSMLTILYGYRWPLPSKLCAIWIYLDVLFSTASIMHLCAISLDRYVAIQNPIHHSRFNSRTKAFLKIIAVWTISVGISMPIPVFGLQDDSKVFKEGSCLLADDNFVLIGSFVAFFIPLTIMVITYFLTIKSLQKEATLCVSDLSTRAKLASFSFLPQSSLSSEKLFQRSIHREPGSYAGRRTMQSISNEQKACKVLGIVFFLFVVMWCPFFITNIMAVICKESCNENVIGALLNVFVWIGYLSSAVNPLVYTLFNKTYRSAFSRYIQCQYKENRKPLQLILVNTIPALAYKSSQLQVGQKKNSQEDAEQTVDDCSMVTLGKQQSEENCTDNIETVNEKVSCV
structure (smiles),measurement,setting,value
O=C(O)CN1CCN(c2nc3cc(F)ccc3n3cccc23)CC1,concentration,Rattus norvegicus [1],540 nM
same,Drug uptake,Brain,BLD
same,Kp,[2],0.03
same,ED50,Rattus norvegicus [3],0.036 mg/kg
same,IC50,[4],1880 nM
CN1CCN(c2nc3cccc(F)c3n3cccc23)CC1,ID50,Rattus norvegicus [5],0.12 mg/kg
same,Ki,[6],0.44 nM
Fc1ccc2c(c1)nc(N1CCN(CC3=NCCN3)CC1)c1cccn12,Ki,[6],30 nM
Cc1cccc2nc(N3CCN(Cc4c[nH]cn4)CC3)c3cccn3c12,Ki,[7],> 10000 nM
same,Activity,Rattus norvegicus [8],60%
same,ED50,Rattus norvegicus [3],0.037 mg/kg
same,ID50,Rattus norvegicus [5],0.0035 mg/kg
same,Activity,Rattus norvegicus [9],inactive
c1ccc2nc(N3CCNCC3)ccc2c1 [QUIPAZINE],Ki,[10],> 10000 nM
NNC(=O)CN1CCN(c2nc3cc(F)ccc3n3cccc23)CC1,Activity,Rattus norvegicus [8],inactive
same,Activity,Rattus norvegicus [11],inactive
same,ED50,Rattus norvegicus [3],0.057 mg/kg
same,Ki,[6],44.3 nM
same,Activity,Rattus norvegicus [12],inactive
same,Activity,Rattus norvegicus [13],80%
same,Activity,Rattus norvegicus [9],inactive
CN1CCN(c2nc3cc(F)ccc3n3cccc23)CC1,ID50,Rattus norvegicus [5],0.6 mg/kg
same,Ki,[6],0.81 nM
Fc1ccc2c(c1)nc(N1CCN(Cc3ncc[nH]3)CC1)c1cccn12,Ki,[7],> 10000 nM
same,Ki,D(2) dopamine receptor,> 10000 nM
same,Ki,[14],> 10000 nM
same,Ki,[15],> 10000 nM
same,Ki,D(1A) dopamine receptor,> 10000 nM
same,Ki,[6],5.6 nM
same,Ki,[16],> 10000 nM
